According to ChEMBL document CHEMBL4765252, “Design, synthesis, and biological evaluation of novel 4H-chromen-4-one derivatives as antituberculosis agents against multidrug-resistant tuberculosis” (Eur J Med Chem, 2020):
Values after ≈ are worked out from the molar mass of the structure shown.

Columns and labels:
[1] = system: Mycobacterium tuberculosis; assay: Antitubercular activity against Mycobacterium tuberculosis H37Rv assessed as inhibition of bacterial growth; format: functional
[2] = system: Mycobacterium tuberculosis; assay: Antitubercular activity against Mycobacterium tuberculosis H37Rv assessed as inhibition of bacterial growth measured after 7 days by resazurin assay; format: functional; details: 168 h, time 7 day
[3] = system: Mycobacterium tuberculosis; assay: Antitubercular activity against Mycobacterium tuberculosis H37Rv assessed as inhibition of bacterial growth incubated for 6 days by MABA assay; format: functional; details: 144 h, time 6 day
[4] = system: Mycobacterium tuberculosis; assay: microbe, parasite or virus in culture; details: mc2-7000, 144 h
Vero = assay: Cytotoxicity against African green monkey Vero cells assessed as reduction in cell viability; format: cell-based; details: Chlorocebus sabaeus
[5] = Selectivity index, ratio of IC50 for African green monkey Vero cells to MIC for Mycobacterium tuberculosis H37Rv; format: toxicity; details: read-out: Selectivity Index
Procedure, shortened: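 SI was calculated as Vero cell cytotoxicity IC50 divided by H37Rv MIC, both in μg/mL.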

[6] = Metabolic stability of the compound in mouse liver microsomes assessed as parent compound remaining […]; format: ADME, Microsome; details: read-out: Stabilty
[7] = Metabolic stability of the compound in mouse liver microsomes; format: ADME, Microsome
Procedure, shortened: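 Compound was incubated with mouse liver microsomes plus NADPH for 30 min. Remaining substrate concentration was normalized to the time-zero concentration and given as % remaining. The stability call was made from incubations run without the NADPH cofactor.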

[8] = Metabolic stability of the compound in human liver microsomes; format: ADME, Microsome
[9] = Tmax in BALB/c mouse at 100 mg/kg, po administered as single dose; format: ADME, organism-based; details: in vivo
[10] = Elimination half life in BALB/c mouse at 100 mg/kg, po administered as single dose; format: ADME, organism-based; details: in vivo, read-out: beta t1/2 (converted)
[11] = Elimination half life in BALB/c mouse at 5 mg/kg, iv administered as single dose; format: ADME, organism-based; details: in vivo, read-out: beta t1/2 (converted)
[12] = Cmax in BALB/c mouse at 5 mg/kg, iv administered as single dose; format: ADME, organism-based; design: route intravenous, dose 5 mg/kg; details: in vivo
[13] = Cmax in BALB/c mouse at 100 mg/kg, po administered as single dose; format: ADME, organism-based; design: route oral, dose 100 mg/kg; details: in vivo
[14] = AUC (0 to t) in BALB/c mouse at 5 mg/kg, iv administered as single dose; format: ADME, organism-based; design: dose 5 mg/kg; details: in vivo
[15] = AUC (0 to t) in BALB/c mouse at 100 mg/kg, po administered as single dose; format: ADME, organism-based; design: dose 100 mg/kg; details: in vivo
[16] = AUC (0 to infinity) in BALB/c mouse at 5 mg/kg, iv administered as single dose; format: ADME, organism-based; design: time infinity, route intravenous, dose 5 mg/kg; details: in vivo
[17] = AUC (0 to infinity) in BALB/c mouse at 100 mg/kg, po administered as single dose; format: ADME, organism-based; design: time infinity, route oral, dose 100 mg/kg; details: in vivo
[18] = MRT (0 to t) in BALB/c mouse at 5 mg/kg, iv administered as single dose; format: ADME, organism-based; details: in vivo
[19] = MRT (0 to t) in BALB/c mouse at 100 mg/kg, po administered as single dose; format: ADME, organism-based; details: in vivo
[20] = MRT (0 to infinity) in BALB/c mouse at 5 mg/kg, iv administered as single dose; format: ADME, organism-based; details: in vivo
[21] = MRT (0 to infinity) in BALB/c mouse at 100 mg/kg, po administered as single dose; format: ADME, organism-based; details: in vivo
[22] = Volume of distribution in BALB/c mouse at 5 mg/kg, iv administered as single dose; format: ADME, organism-based; details: in vivo
[23] = Clearance in BALB/c mouse at 5 mg/kg, iv administered as single dose; format: ADME, organism-based; details: in vivo
[24] = Oral bioavailability in BALB/c mouse at 100 mg/kg; format: ADME, organism-based; details: in vivo
[25] = Toxicity in BALB/c mouse infected with Mycobacterium tuberculosis H37Rv assessed as body weight at 100 mg/kg, po administered for 21 days (reference value: 21.32 +/- 1.03 gms); format: organism-based; details: in vivo, 504 h, time 21 day
[26] = system: Mycobacterium tuberculosis; assay: In vivo antitubercular activity against Mycobacterium tuberculosis H37Rv infected in BALB/c mouse assessed as reduction in bacterial burden in lungs at 100 mg/kg, po administered for 21 days (reference value: 5.35 +/-0.17 log10CFU); format: functional; details: time 21 day
[27] = Toxicity in BALB/c mouse infected with Mycobacterium tuberculosis H37Rv assessed as body weight at 25 mg/kg, po administered for 21 days (reference value: 21.32 +/- 1.03 gms); format: organism-based; details: in vivo, 504 h, time 21 day
[28] = system: Mycobacterium tuberculosis; assay: In vivo antitubercular activity against Mycobacterium tuberculosis H37Rv infected in BALB/c mouse assessed as reduction in bacterial burden in lungs at 25 mg/kg, po administered for 21 days (reference value: 5.35 +/-0.17 log10CFU); format: functional; details: time 21 day

COc1ccc(-c2cc(=O)c3cc(O)ccc3o2)cc1
MIC [1]: > 32 µg/mL

C=CCCCCCCC[C@H]1C(=O)O[C@@H]1CCCCCNC(=O)c1ccc(N(C)C)cc1
MIC [2]: 1.6 µM (≈ 0.686 µg/mL)

COC(=O)c1c(NC(=O)c2c(F)c(F)c(F)c(F)c2F)sc2c1CCCCC2
MIC [1]: 1 µM

CCOC(=O)c1c(NC(=O)c2c(F)c(F)c(F)c(F)c2F)sc(C(N)=O)c1C
MIC [1]: 0.5 µM

CCOC(=O)c1c(NC(=O)c2c(F)c(F)c(F)c(F)c2F)sc2c1CCN(CC)C2
MIC [3]: 0.23 µM (≈ 0.103 µg/mL)

CNC(=O)c1c(-c2ccc(O)cc2)oc2ccc(O)c(CN3CCCCC3)c12
MIC [1]: 0.047 µg/mL
MIC [4]: 0.09 µM (≈ 0.0342 µg/mL)

O=c1cc(-c2ccccc2)oc2ccc(O)c(CN3CCCCC3)c12
MIC [1]: 3.12 µg/mL

CCOC(=O)c1c(-c2ccccc2)oc2ccc(O)c(CN3CCCC3)c2c1=O
MIC [1]: > 32 µg/mL

O=c1cc(-c2ccc(Cl)cc2)oc2ccc(O)c(CN3CCC3)c12
MIC [1]: 28.5 µg/mL

CCOC(=O)c1c(-c2ccccc2)oc2ccc(O)c(CN3CCC3)c2c1=O
MIC [1]: 14.1 µg/mL

O=c1cc(-c2ccc(O)cc2)oc2ccc(O)c(CN3CCCCC3)c12
MIC [1]: 3.84 µg/mL

O=c1c(-c2ccc(O)cc2)coc2ccc(O)c(CN3CCCCC3)c12
MIC [1]: > 32 µg/mL

O=c1cc(-c2ccccc2)oc2ccc(O)c(CN3CCC3)c12
MIC [1]: 3.22 µg/mL

O=c1cc(-c2ccccc2)oc2ccc(O)c(CN3CC4(CSC4)C3)c12
MIC [1]: 31.1 µg/mL

CCOC(=O)c1c(-c2ccc(O)cc2)oc2ccc(O)c(CN3CCCC3)c2c1=O
MIC [1]: > 32 µg/mL

CCN(CC)Cc1c(O)ccc2oc(-c3ccc(O)cc3)cc(=O)c12
MIC [1]: 29.9 µg/mL

O=c1cc(-c2ccc(O)cc2)oc2ccc(O)c(CN3CCCC3)c12
MIC [1]: 0.938 µg/mL
IC50 (Vero): 8.8 µg/mL (≈ 26.1 µM)
selectivity ratio [5]: 9
remaining at 0.5 h [6]: 102%
Stabilty [7]: Stable
Stabilty [8]: Stable

CCOC(=O)c1c(-c2ccccc2)oc2ccc(O)c(CN3CCCCC3)c2c1=O
MIC [1]: 31.9 µg/mL

O=c1cc(-c2ccc(O)cc2)oc2ccc(O)c(CN3CCOCC3)c12
MIC [1]: > 32 µg/mL

O=c1cc(-c2ccc(F)cc2)oc2ccc(O)c(CN3CCC3)c12
MIC [1]: 3.55 µg/mL

O=c1cc(-c2ccc(O)cc2)oc2ccc(O)c(CNC3CCCCC3)c12
MIC [1]: > 32 µg/mL

CNC(=O)c1c(-c2ccccc2)oc2ccc(O)c(CN3CCC3)c2c1=O
MIC [1]: > 32 µg/mL

CNC(=O)c1c(-c2ccccc2)oc2ccc(O)c(CN3CCCC3)c2c1=O
MIC [1]: > 32 µg/mL

O=c1cc(-c2ccccc2)oc2ccc(O)c(CN3CCCC3)c12
MIC [1]: 3.68 µg/mL

COc1ccc(-c2cc(=O)c3c(CN4CCCCC4)c(O)ccc3o2)cc1
MIC [1]: 7.3 µg/mL

Cc1ccc(-c2cc(=O)c3c(CN4CCC4)c(O)ccc3o2)cc1
MIC [1]: 6.52 µg/mL

O=c1cc(-c2ccc(O)cc2)oc2ccc(O)c(CN3CCC3)c12
MIC [1]: 0.45 µg/mL
IC50 (Vero): 53.1 µg/mL (≈ 164 µM)
selectivity ratio [5]: 117
remaining at 0.5 h [6]: 96%
Stabilty [7]: Stable
Stabilty [8]: Stable
Tmax [9]: 0.25 h
half-life [10]: 1.42 h
half-life [11]: 1.28 h
Cmax [12]: 4460 ng/mL
Cmax [13]: 1660 ng/mL
AUC(0-t) [14]: 1030 ng·h/mL
AUC(0-t) [15]: 4220 ng·h/mL
AUC(0-inf) [16]: 1040 ng·h/mL
AUC(0-inf) [17]: 4290 ng·h/mL
MRT last [18]: 0.61 h
MRT last [19]: 1.7 h
MRT inf [20]: 0.69 h
MRT inf [21]: 1.82 h
Vd [22]: 8.86 L/kg
clearance [23]: 80.1 mL/min/kg
bioavailability [24]: 20.5%
Activity [25]: 20.57 g
Activity [26]: 4.77 log10CFU

CCOC(=O)c1c(-c2ccc(O)cc2)oc2ccc(O)c(CN3CCC3)c2c1=O
MIC [1]: 7.91 µg/mL

O=c1cc(-c2ccc(O)cc2)oc2ccc(O)c(CN3CCCCCC3)c12
MIC [1]: 7.2 µg/mL

CN(C)Cc1c(O)ccc2oc(-c3ccc(O)cc3)cc(=O)c12
MIC [1]: > 32 µg/mL

O=c1cc(-c2ccc(O)cc2)oc2ccc(O)c(CN3CC4(CSC4)C3)c12
MIC [1]: 15.3 µg/mL

CNC(=O)c1c(-c2ccccc2)oc2ccc(O)c(CN3CCCCC3)c2c1=O
MIC [1]: > 32 µg/mL

NNC(=O)c1ccncc1 [ISONIAZID]
MIC [1]: 0.039 µg/mL
Activity [27]: 20.9 g
Activity [28]: 1.76 log10CFU

CO[C@H]1/C=C/O[C@@]2(C)Oc3c(C)c(O)c4c(O)c(c(/C=N/N5CCN(C)CC5)c(O)c4c3C2=O)NC(=O)/C(C)=C\C=C\[C@H](C)[C@H](O)[C@@H](C)[C@@H](O)[C@@H](C)[C@H](OC(C)=O)[C@@H]1C [RIFAMPIN]
MIC [1]: 0.057 µg/mL
